Data on 3 molecules can be found in ChEMBL document CHEMBL1124400, “Synthesis and evaluation of antileukemic activity of 5-thienyl- or 5-(2-furyl)-2,3-dihydro-6,7-bis(hydroxymethyl)-1H-pyrrolizine bis(alkylcarbamates) and derivatives” (J Med Chem, 1989).

Where “and” joins values, the source holds several entries; their conditions need not be identical. Equal entries are not always repeated.

For data set [1], the system named is Mus musculus. Kind of data set: MST of mitomycin 2 mg/kg treated group x 100/MST of untreated control group at a dose of 25 mg/kg in L1210 leukemic mice. The data set is classed as functional. In outline: (§1)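 Reference group of 8 B6D2F1 mice bearing ip-grafted 10⁵ L1210 cells (day 0), given mitomycin 2 mg/kg in distilled water ip on days 1, 5 and 9. Controls were 12 mice given vehicle only. Mortality was followed daily with autopsy. Ref I = mitomycin-group MST × 100/control MST, run alongside each test experiment.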

The test system of data set [2] is Mus musculus. Put plainly: MST of mitomycin 2 mg/kg treated group x 100/MST of untreated control group at a dose of 20 mg/kg in L1210 leukemic mice. The data set is classed as functional. Summed up:
as §1

Data set [3] concerns Mus musculus. Kind of data set: Median survival time of treated group / untreated group, when 20 mg/kg compound is administered intraperitoneally in L1210 leukemic mice. The data set is classed as functional. The note with it: route intraperitoneal. Summed up:
(§2)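 Male 3-month-old B6D2F1 mice, 10⁵ L1210 cells ip on day 0. Compound was given ip on days 1, 5 and 9 in aqueous 20% Tween 80 (0.1–0.2 mL per 20 g), 8 mice per group. Twelve vehicle controls. Daily mortality with autopsy to assign leukemic versus toxic death. I = treated MST × 100/control MST. Wilcoxon test, p < 0.05; active if I > 125 and p < 0.05.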

The subject of data set [4] is Mus musculus. Kind of data set: Median survival time of treated group / untreated group, when 25 mg/kg compound is administered intraperitoneally in L1210 leukemic mice. The data set is classed as functional. As to conditions: route intraperitoneal. In outline:
as §2

Data set [5] is described as follows: Lethal dose in L1210 leukemic mice, by administering compound intraperitoneally. As to conditions: mouse, in vivo, ip. The data set is classed as toxicity, organism-based. Summed up:
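Male B6D2F1 mice (3 months old) received 10⁵ L1210 leukemia cells ip on day 0. One day later they were given compound ip. Mortality was recorded daily for 9 days and the acute LD50 expressed in mg/kg.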

Data set [6] is described as follows: Ratio, I x 100/ref I at a dose of 20 mg/kg in L1210 leukemic mice. Format: functional. In outline: (§3)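 Male B6D2F1 mice, 3 months old, received 10^5 L1210 cells ip on day 0. Dosing was ip on days 1, 5 and 9 in 20% aqueous Tween 80, 0.1–0.2 mL per 20 g, with 8 mice per group. There were 12 vehicle controls and 8 mice given mitomycin 2 mg/kg ip in water. Daily mortality was recorded, with autopsies. Ratio = treated-group MST ×100/reference-group MST; Wilcoxon, p<0.05.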

Data set [7] is described as follows: Ratio, I x 100/ref I at a dose of 25 mg/kg in L1210 leukemic mice. The data set is classed as functional. Summed up:
as §3

The subject of data set [8] is Mus musculus. Put plainly: MST of mitomycin 2 mg/kg treated group x 100/MST of untreated control group at a dose of 35 mg/kg in L1210 leukemic mice. Format: functional. In outline: as §1
In data set [9] the test system is Mus musculus. Kind of data set: MST of mitomycin 2 mg/kg treated group x 100/MST of untreated control group at a dose of 65 mg/kg in L1210 leukemic mice. Format: functional. Summed up: as §1
The subject of data set [10] is Mus musculus. Kind of data set: Median survival time of treated group / untreated group, when 35 mg/kg compound is administered intraperitoneally in L1210 leukemic mice. As to conditions: route intraperitoneal. The data set is classed as functional. In outline: as §2
In data set [11] the test system is Mus musculus. Kind of data set: Median survival time of treated group / untreated group, when 65 mg/kg compound is administered intraperitoneally in L1210 leukemic mic. Format: functional. The note with it: route intraperitoneal. In outline:
as §2

Data set [12] relates to Mus musculus. Put plainly: Median survival time of treated group / untreated group, when 40 mg/kg compound is administered intraperitoneally in L1210 leukemic mice. The note with it: route intraperitoneal. Format: functional. Summed up:
as §2

Data set [13] in a line: Ratio of acute lethal dose to the efficient dose 30 mg/kg. Format: functional. Summed up:
(§4)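 Ratio of acute LD50 to efficient dose. LD50 came from single ip dosing one day after ip grafting of 10⁵ L1210 cells in B6D2F1 mice, with 9-day mortality. The efficient dose came from ip treatment on days 1, 5 and 9 in the median-survival test.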

Data set [14] in a line: Ratio of acute lethal dose to the efficient dose 35 mg/kg. Format: functional. In outline:
as §4

A short description of data set [15]: Ratio of acute lethal dose to the efficient dose 40 mg/kg. Format: functional. Summed up:
as §4

A short description of data set [16]: Ratio of acute lethal dose to the efficient dose 65 mg/kg. Format: functional. In outline: as §4
Data set [17] can be described thus: Ratio, I x 100/ref I at a dose of 35 mg/kg in L1210 leukemic mice. Format: functional. In outline:
as §3

Data set [18] in a line: Ratio, I x 100/ref I at a dose of 40 mg/kg in L1210 leukemic mice. Format: functional. Summed up:
as §3

Data set [19] in a line: Ratio, I x 100/ref I at a dose of 65 mg/kg in L1210 leukemic mice. Format: functional. In outline:
as §3

Data set [20] concerns Mus musculus. Put plainly: MST of mitomycin 2 mg/kg treated group x 100/MST of untreated control group at a dose of 40 mg/kg in L1210 leukemic mice. The data set is classed as functional. Summed up:
as §1

Data set [21] relates to Mus musculus. Put plainly: MST of mitomycin 2 mg/kg treated group x 100/MST of untreated control group at a dose of 30 mg/kg in L1210 leukemic mice. Format: functional. In outline:
as §1

The test system of data set [22] is Mus musculus. Put plainly: MST of mitomycin 2 mg/kg treated group x 100/MST of untreated control group at a dose of 100 mg/kg in L1210 leukemic mice. The data set is classed as functional. In outline:
as §1

Data set [23] concerns Mus musculus. Put plainly: MST of mitomycin 2 mg/kg treated group x 100/MST of untreated control group at a dose of 15 mg/kg in L1210 leukemic mice. The data set is classed as functional. Summed up:
as §1

In data set [24] the test system is Mus musculus. Put plainly: MST of mitomycin 2 mg/kg treated group x 100/MST of untreated control group at a dose of 50 mg/kg in L1210 leukemic mice. Format: functional. Summed up: as §1
The test system of data set [25] is Mus musculus. Put plainly: Median survival time of treated group / untreated group, when 15 mg/kg compound is administered intraperitoneally in L1210 leukemic mice. The data set is classed as functional. The note with it: route intraperitoneal. Summed up: as §2
The test system of data set [26] is Mus musculus. Put plainly: Median survival time of treated group / untreated group, when 30 mg/kg compound is administered intraperitoneally in L1210 leukemic mice. Format: functional. The note with it: route intraperitoneal. In outline: as §2
Data set [27] relates to Mus musculus. Put plainly: Median survival time of treated group / untreated group, when 50 mg/kg compound administered intraperitoneally in L1210 leukemic mice. Format: functional. As to conditions: route intraperitoneal. In outline: as §2
The nature of data set [28]: Ratio, I x 100/ref I at a dose of 100 mg/kg in L1210 leukemic mice. The data set is classed as functional. Summed up:
as §3

Data set [29] can be described thus: Ratio, I x 100/ref I at a dose of 15 mg/kg in L1210 leukemic mice. The data set is classed as functional. Summed up: as §3
The nature of data set [30]: Ratio, I x 100/ref I at a dose of 50 mg/kg in L1210 leukemic mice. Format: functional. In outline:
as §3

Data set [31] is described as follows: Ratio, I x 100/ref I at a dose of 30 mg/kg in L1210 leukemic mice. The data set is classed as functional. Summed up: as §3

The LD50 is the dose expected to kill half of the subjects tested. In the case of `CC(C)NC(=O)OCc1c(COC(=O)NC(C)C)c(-c2ccsc2)n2c1CCC2`, the “Ref I oncostatic index” value was 162 in the data set with Mus musculus [1] and 139 in the data set on Mus musculus [2]. Besides, the Oncostatic index in the data set on Mus musculus [3] turned out to be 100; in the data set on Mus musculus [4], 117. Moreover, in data set [5], the median lethal dose (LD50) turned out to be 65 mg/kg. Besides, the Ratio in data set [6] and in [7] was 72 in each case.
Take `CNC(=O)OCc1c(COC(=O)NC)c(-c2cccs2)n2c1CCC2`: the “Ref I oncostatic index” value in the data set with Mus musculus [8] was 167; in the data set on Mus musculus [9], 125; with Mus musculus [20], 138. In addition, the Oncostatic index in the data set on Mus musculus [10] worked out at 167; with Mus musculus [11] it was 125; with Mus musculus [12], 138. In [5], this molecule showed a 50% lethal dose (LD50) of 120 mg/kg. In addition, the Ratio is on record as 1.7 in data set [13]; 3.4 in [14]; 3 in [15]; 1.8 in data set [16]; 100 in data set [17]; 100 in data set [18]. The Ratio in data set [19] came out at 100.
As to `CC(=O)OCc1c(COC(C)=O)c(-c2cccs2)n2c1CCC2`, the “Ref I oncostatic index” value is 140 in the data set on Mus musculus [21], 125 in the data set with Mus musculus [22], 121 with Mus musculus [23] and 136 in the data set on Mus musculus [24]. For the same molecule, the Oncostatic index was 100 with Mus musculus [25]; 114 and 100 in the data set with Mus musculus [26]; 117 in the data set on Mus musculus [27]. The LD50 in data set [5] was determined as 80 mg/kg. The Ratio in [28] is 80; in [29] it was 83; in data set [30] it was 92; in [31] it was 86.
